Assay results: the RNAGym collection of RNA variant scans (doi:10.1126/science.aae0568)
Fewer inactive variants are shown than the library holds.

B1: tRNA (parent)
chain: GUUCCGUUGGCGUAAUGGUAACGCGUCUCCCUCCUAAGGAGAAGACUGCGGGUUCGAGUCCCGUACGGAACG

Variants of: B1
Assay: yeast fitness relative to wild type (ratio to wild type); higher = fitter; tRNA-Arg(CCU), competitive growth, 37 C, YPD
In short: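 Start and end populations of a pooled competition were compared by 100-nucleotide paired-end sequencing of gene amplicons. The Saccharomyces cerevisiae strains carried tRNA-Arg(CCU) gene variants at the native genomic locus, synthesised with a 3% per-site mutation rate at 69 sites, and competed in YPD at 37°C for 24 hours in six parallel replicates. Darwinian fitness relative to wild type was based on the change in genotype frequencies. Genotypes required ≥ 100 starting reads, and estimates < 0.5 were set to 0.5.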

Variant	yeast fitness
C11A A40G C66U	≤ 0.5
C11A C31G A42U C62A C66U A69U	≤ 0.5
G10C U26A C27U C34U C49U	0.602
G10C C46U	0.611
G10C C46A	0.626
C11A A42G A43U C46U	0.532
G10C U19A C29G C34U	≤ 0.5
C11A C27U C31A	≤ 0.5
G10U G17A C24A	0.643
G10C C27U U47G	0.632
G10C C27G C30G G48C A65C	≤ 0.5
C11A A14G A20U C22G C24U G48C G52A	0.57
G10C U26C A45G U53C A65C	≤ 0.5
G10C C30G C60A	≤ 0.5
C11A C27G G50A U64G	≤ 0.5
G10C C29G	≤ 0.5
C11A A43U C49U	0.548
G10C U26G C27G U32A A40U	≤ 0.5
C11A A36G G56C	≤ 0.5
G10C C60U C62U A70C	≤ 0.5
C11A C27U U28C A57C C62A	0.716

Variant	yeast fitness
C11A C55U G63A	≤ 0.5
C11A C61U A70C	≤ 0.5
C11A C31A G44C C60A	≤ 0.5
G10C U28A	0.59
C11A A43U C66U	≤ 0.5
C11A A57G A69U	≤ 0.5
C11A C27A C29A A42C U47A G52A U59C	0.503
C11A C24U C27A C62G	≤ 0.5
G10C U13A	0.549
C11A A21C A43G C60U C62U A70C	≤ 0.5
C11A A21U U54G A65C	≤ 0.5
C11A A21C G25C C34A A36U G44A	≤ 0.5
C11A A21U C55U	0.788
G10C C29U G56A C61U	≤ 0.5
C11A A45C U53C	0.645
G10C U26A C33U A70G	≤ 0.5
C11A C62G	0.552
G10C C27G A42C C49A A69C	≤ 0.5
C11A C31A G44C A65C	≤ 0.5
C11A A42G C49U A65C	≤ 0.5
C11A C46U	0.712

Variant	yeast fitness
G10C C34U A65G	≤ 0.5
C11A C24G U47G	≤ 0.5
C11A A20G C46U G50C C60A A70C	0.632
G10C C31G C49U	≤ 0.5
G10C U47C	0.695
G10C U47G	≤ 0.5
G10C G18C C22U U26G C30U A40G	≤ 0.5
C11A A43U C62G A70U	≤ 0.5
G10C G12C G39A C61U A69C	0.528
G10C U35G A43C U47C C55U C62U A69C	≤ 0.5
G10C G17A A42U	≤ 0.5
G10C C27U A43G C46G A69C	≤ 0.5
G10C G68U	0.693
C11A A15C C34A C66A	≤ 0.5
C11A C60G A65U	≤ 0.5
C11A A43G G58C C62U	≤ 0.5
G10C C27U A36C C61U A65G	≤ 0.5
G10C C29U C31U A65U	≤ 0.5
C11A A45U G50U U54C U64A	≤ 0.5
C11A A21G C31G A36U A65U	≤ 0.5
G10C C49A C55A C62U C66U	≤ 0.5

Variant	yeast fitness
C11A A42C C46G C60A	≤ 0.5
G10C U35G A43C U47C C55U C66U	≤ 0.5
C11A A15C C24G C34A	≤ 0.5
G10C G17A U28G G39A C49A	≤ 0.5
C11A C66U	0.569
G10C G38C C49A G50C G68C	≤ 0.5
G10C U19A C31G C34A A42G	≤ 0.5
C11A A21G C55G C62A	≤ 0.5
C11A C46U A57C C66A	≤ 0.5
G10C U26A C27U C31G A42U U47A U53C	0.721
C11A C34U U53C A69C	≤ 0.5
G10C U26A C33U U53C A70C	0.724
C11A A21G A40G	0.571
C11A C30G A45U C60A	0.537
C11A C34G	≤ 0.5
G10C G51C C61U	≤ 0.5
C11A C49A C62A	≤ 0.5
C11A A20C U28C A37U A40C G48A	≤ 0.5
C11A C22A C29G	0.545
C11A A21C U28A C55U C62U G67C	≤ 0.5
